Data set [1] concerns Leishmania donovani. Nature of the data set: Antileishmanial activity against extracellular promastigote form of Leishmania donovani MHOM/IN/80/Dd8 expressing firefly luciferase gene assessed as inhibition of parasitic multiplication at 25 uM after 96 hrs by luminescence analysis. Type of data set: functional. The settings on record: MHOM/IN/80/Dd8, 96 h. The method in brief: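 Late-log luciferase-expressing Dd8 promastigotes, 5 × 10⁵/mL in complete M-199, incubated with compound at 24 °C for 96 h. Aliquot mixed with Steady Glo and luminescence read as RLU. Inhibition of multiplication taken from luciferase signal of treated versus untreated parasites.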

The test system of data set [2] is J774.A1. Nature of the data set: Increase in TNF-alpha production in mouse J774A1 cells infected with Leishmania donovani at IC50 concentration after 24 hrs by sandwich ELISA relative to control. Type of data set: functional. Summed up: (§1)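 J774A.1 macrophages (1 × 10⁶) infected with Leishmania at 1:10, treated in 6-well plates at the compound's IC₅₀ concentration, 37 °C, CO₂. Supernatants from normal, infected-untreated and infected-treated cells collected after 24 h. IL-12, TNF-α, IL-10 and TGF-β measured by sandwich ELISA at 450 nm, in pg/mL. Two independent experiments in duplicate, mean ± SD; Student's t test against infected control.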

Data set [3] concerns Leishmania donovani. Nature of the data set: Induction of necrosis in Leishmania donovani MHOM/IN/80/Dd8 promastigotes at 0.78 uM after 72 hrs by Annexin V-FITC/propidium iodide staining based flow cytometry. Type of data set: functional, organism-based. In general terms: Flow cytometry measures light scatter and fluorescence of single cells or particles in a stream.
The nature of data set [4]: Apparent oral volume of distribution in Syrian golden hamster at 100 mg/kg, po administered via gavage as single dose by HPLC-UV analysis. The settings on record: in vivo. The arrangement: dose 100 mg/kg, route oral. It counts as ADME, organism-based, Mesocricetus auratus. Summed up:
(§2)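 Male Syrian golden hamsters (100 ± 15 g) given a single oral dose of 100 mg/kg. Plasma stored at −70 °C and assayed by HPLC-UV. Concentration–time profiles analysed non-compartmentally; values mean ± SD.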

For data set [5], the system named is J774.A1. The data set is described as follows: Increase in IL-12 production in mouse J774A1 cells infected with Leishmania donovani at IC50 concentration after 24 hrs by sandwich ELISA relative to control. Type of data set: functional. Summed up: as §1
Background: An ELISA detects its analyte on a solid surface through an enzyme-linked reagent.

The nature of data set [6]: Cytotoxicity against African green monkey Vero cells after 72 hrs by MTT assay. Type of data set: cell-based. The settings on record: chlorocebus sabaeus. The method in brief:
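Vero cells at 1 × 10⁵/mL exposed to seven concentrations from 400 μM at 37 °C, 5% CO₂, for 72 h. MTT (5 mg/mL) added for 2 h at 37 °C, formazan dissolved in DMSO, absorbance read at 544 nm. CC₅₀ estimated by the Huber and Koella method; at least duplicate measurements.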
A general note: Tetrazolium assays rely on reduction of a dye to a coloured formazan, in cell work by metabolically active cells.

Data set [7] relates to Leishmania donovani. The data set is described as follows: Antileishmanial activity against intracellular amastigote form of Leishmania donovani MHOM/IN/80/Dd8 expressing luciferase gene infected in mouse J774A1 cells after 72 hrs by luminescence analysis. Particulars: MHOM/IN/80/Dd8, J774.A1, 72 h. Type of data set: functional, organism-based. The method in brief:
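J774A.1 macrophages (4 × 10⁴/mL, RPMI-1640 + 10% HIFBS, 37 °C, 5% CO₂), after 24 h infected with stationary-phase luciferase promastigotes (4 × 10⁵/mL). Free parasites washed off after 24 h. Compound added at up to 7 dilutions from 40 μM for 72 h. Luminescence read after Steady Glo in PBS. IC₅₀ from four-parameter Hill fit; at least duplicate measurements.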

Data set [8] has as its system Leishmania donovani. Nature of the data set: Induction of early apoptosis in Leishmania donovani MHOM/IN/80/Dd8 promastigotes at 0.78 uM after 48 hrs by Annexin V-FITC/propidium iodide staining based flow cytometry (reference value: 13.70%). Type of data set: functional.
A short description of data set [9]: Tmax in Syrian golden hamster at 100 mg/kg, po administered via gavage as single dose by HPLC-UV analysis. It counts as ADME, organism-based, Mesocricetus auratus. Also noted: dose 100 mg/kg, route oral. Particulars: in vivo. The method in brief:
as §2

In data set [10] the test system is J774.A1. The data set is described as follows: Induction of nitric oxide production in mouse J774A1 cells infected with Leishmania donovani after 24 hrs by Griess reagent based spectrophotometric analysis relative to control. It counts as functional. Summed up:
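Infected J774A.1 macrophages (1 × 10⁶/mL) incubated with compound for 24 h; LPS 10 μg/mL as stimulant. Supernatant mixed 1:1 with Griess reagent at room temperature, absorbance at 540 nm, nitrite reported in μM. Normal, infected-untreated and infected-treated cells compared. Two independent experiments, mean ± SD; Student's t test against infected control.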

Data set [11] relates to Leishmania donovani. Nature of the data set: Antileishmanial activity against Leishmania donovani MHOM/IN/80/Dd8 amastigotes infected in syrian golden hamster assessed as decrease in parasite count in spleen at 50 mg/kg/day, po for 5 days measured on day 28 after last dose administration by giemsa staining. Type of data set: functional. The settings on record: MHOM/IN/80/Dd8, Spleen. Summed up:
(§3)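 Golden hamsters of either sex infected intracardially with 1 × 10⁷ L. donovani Dd8 amastigotes. After 15−20 days, pretreatment spleen biopsy; animals with +1 grade infection (5−10 amastigotes/100 spleen cell nuclei) used, 5−6 per compound. Aqueous suspensions dosed IP or PO for 5−10 consecutive days starting 2 days after biopsy. Splenic biopsies on day 7 and 28 after last dose, Giemsa counts; PI = 100 − [(ANAT×100)/(INAT×TIUC)].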

The test system of data set [12] is Leishmania donovani. Nature of the data set: Induction of apoptosis in Leishmania donovani MHOM/IN/80/Dd8 promastigotes assessed as drop in mitochondrial membrane potential at 0.78 uM after 12 hrs by JC-1 dye based flow cytometry (reference value: 5.87%). It counts as functional.
For data set [13], the system named is Leishmania donovani. Nature of the data set: Antileishmanial activity against Leishmania donovani MHOM/IN/80/Dd8 amastigotes infected in syrian golden hamster assessed as decrease in parasite count in spleen at 100 mg/kg/day, po for 5 days measured on day 28 after last dose administration by giemsa staining. Type of data set: functional. The settings on record: MHOM/IN/80/Dd8, Spleen. Summed up: as §3

Structures are written as SMILES. The source made the active and inactive calls. The calls are words filed in the database; no cut-off is given here.

As usually defined, the inhibition is the percentage by which the read-out fell short of the control. The Vd/F is the apparent distribution volume after extravascular dosing. For orientation: CC50 means the concentration that lowers cell viability or growth by half. For orientation: IC50 means the concentration that inhibits the measured activity by half. Usually Tmax stands for the time from dosing to the highest level. One may read the inhibition in vivo as the share of the control response that was lost under treatment. Regarding `CC(C)=CCCC1(C)C=Cc2c(ccc(C(=O)/C=C/c3cccnc3)c2O)O1` (stereo not drawn), in the data set on Leishmania donovani [1], the inhibition at 25 µM came to 99.8%. In addition, the entries for the “fold change (FC)” value in the data set on J774.A1 [2], in the data set on J774.A1 [5] and in the data set on J774.A1 [10] were 11.6, 16 and 6.3, respectively. Further, the result in the data set on Leishmania donovani [3] was inactive. Also, the Vd/F in data set [4] stood at 392 L/kg. The CC50 at 72 h in data set [6] stood at 40.7 µM. The same compound gave an IC50 in the data set on Leishmania donovani [7] of 5.4 µM. Besides, the Activity amounted to 37.62% in the data set on Leishmania donovani [8] and 17.46% in the data set on Leishmania donovani [12]. For the same compound, the Tmax in data set [9] amounted to 37.5 min. Further, in the data set with Leishmania donovani [11], the inhibition in vivo at 50 mg/kg/day stood at 55.4%. The inhibition in vivo at 100 mg/kg/day in the data set with Leishmania donovani [13] was 84.5%.

The values are drawn from ChEMBL document CHEMBL3259690, “Synthesis, structure-activity relationships, and biological studies of chromenochalcones as potential antileishmanial agents” (J Med Chem, 2014).
